The values below come from publication PMC5508980 (Molecular nutrition & food research, 2017).

For one test, the system named is Class IIb HDAC. Briefly: HDAC activity assay, class IIb substrate, bovine heart tissue lysate. Format: biochemical. Conditions: 2 hours treatment. A digest of the protocol: (§1)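 Bovine heart lysate prepared in PBS pH 7.4 with 0.5% Triton X-100, 300 mM NaCl and protease/phosphatase inhibitors, then clarified; 30 µg protein/well in PBS. Test compound at semi-log increasing concentrations for 2 h, then class-specific AMC-acyl-lysine substrate (1 mM DMSO stock) for 2 h at 37 °C.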

The next test addresses T1, recombinant HDAC7 (Homo sapiens, UniProt Q8WUI4).
T1 sequence (Q8WUI4 1-952): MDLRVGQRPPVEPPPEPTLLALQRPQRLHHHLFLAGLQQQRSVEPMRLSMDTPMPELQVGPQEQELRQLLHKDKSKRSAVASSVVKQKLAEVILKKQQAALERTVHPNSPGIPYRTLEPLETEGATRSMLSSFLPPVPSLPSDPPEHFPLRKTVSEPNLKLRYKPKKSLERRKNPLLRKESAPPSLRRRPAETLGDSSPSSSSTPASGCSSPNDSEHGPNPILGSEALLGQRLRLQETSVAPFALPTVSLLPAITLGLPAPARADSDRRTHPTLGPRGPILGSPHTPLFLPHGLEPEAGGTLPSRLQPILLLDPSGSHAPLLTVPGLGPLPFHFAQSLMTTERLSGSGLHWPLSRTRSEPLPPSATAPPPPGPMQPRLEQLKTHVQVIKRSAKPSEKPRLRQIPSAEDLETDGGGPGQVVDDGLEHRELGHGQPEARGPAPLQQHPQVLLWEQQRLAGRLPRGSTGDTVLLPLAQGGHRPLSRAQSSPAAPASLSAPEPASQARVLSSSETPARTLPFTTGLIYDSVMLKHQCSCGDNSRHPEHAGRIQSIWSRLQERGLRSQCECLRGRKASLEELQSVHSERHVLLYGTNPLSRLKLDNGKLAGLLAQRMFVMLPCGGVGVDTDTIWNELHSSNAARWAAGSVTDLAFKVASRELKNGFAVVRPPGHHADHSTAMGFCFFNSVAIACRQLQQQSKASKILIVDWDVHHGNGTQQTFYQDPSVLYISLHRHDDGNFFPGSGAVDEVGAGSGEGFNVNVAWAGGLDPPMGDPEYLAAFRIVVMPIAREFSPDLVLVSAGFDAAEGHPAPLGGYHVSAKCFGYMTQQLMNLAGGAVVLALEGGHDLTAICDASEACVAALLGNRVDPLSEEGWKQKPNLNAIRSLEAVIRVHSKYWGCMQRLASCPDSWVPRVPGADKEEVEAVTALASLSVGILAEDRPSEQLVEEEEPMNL
Nature of the test: Recombinant HDAC activity assay. It is filed as biochemical. To be noted: recombinant protein incubated with 50 µM compound, 2 hrs.

In a further test the target is T2, recombinant HDAC6 (Homo sapiens, UniProt Q9UBN7).
T2 sequence (Q9UBN7 1-1215): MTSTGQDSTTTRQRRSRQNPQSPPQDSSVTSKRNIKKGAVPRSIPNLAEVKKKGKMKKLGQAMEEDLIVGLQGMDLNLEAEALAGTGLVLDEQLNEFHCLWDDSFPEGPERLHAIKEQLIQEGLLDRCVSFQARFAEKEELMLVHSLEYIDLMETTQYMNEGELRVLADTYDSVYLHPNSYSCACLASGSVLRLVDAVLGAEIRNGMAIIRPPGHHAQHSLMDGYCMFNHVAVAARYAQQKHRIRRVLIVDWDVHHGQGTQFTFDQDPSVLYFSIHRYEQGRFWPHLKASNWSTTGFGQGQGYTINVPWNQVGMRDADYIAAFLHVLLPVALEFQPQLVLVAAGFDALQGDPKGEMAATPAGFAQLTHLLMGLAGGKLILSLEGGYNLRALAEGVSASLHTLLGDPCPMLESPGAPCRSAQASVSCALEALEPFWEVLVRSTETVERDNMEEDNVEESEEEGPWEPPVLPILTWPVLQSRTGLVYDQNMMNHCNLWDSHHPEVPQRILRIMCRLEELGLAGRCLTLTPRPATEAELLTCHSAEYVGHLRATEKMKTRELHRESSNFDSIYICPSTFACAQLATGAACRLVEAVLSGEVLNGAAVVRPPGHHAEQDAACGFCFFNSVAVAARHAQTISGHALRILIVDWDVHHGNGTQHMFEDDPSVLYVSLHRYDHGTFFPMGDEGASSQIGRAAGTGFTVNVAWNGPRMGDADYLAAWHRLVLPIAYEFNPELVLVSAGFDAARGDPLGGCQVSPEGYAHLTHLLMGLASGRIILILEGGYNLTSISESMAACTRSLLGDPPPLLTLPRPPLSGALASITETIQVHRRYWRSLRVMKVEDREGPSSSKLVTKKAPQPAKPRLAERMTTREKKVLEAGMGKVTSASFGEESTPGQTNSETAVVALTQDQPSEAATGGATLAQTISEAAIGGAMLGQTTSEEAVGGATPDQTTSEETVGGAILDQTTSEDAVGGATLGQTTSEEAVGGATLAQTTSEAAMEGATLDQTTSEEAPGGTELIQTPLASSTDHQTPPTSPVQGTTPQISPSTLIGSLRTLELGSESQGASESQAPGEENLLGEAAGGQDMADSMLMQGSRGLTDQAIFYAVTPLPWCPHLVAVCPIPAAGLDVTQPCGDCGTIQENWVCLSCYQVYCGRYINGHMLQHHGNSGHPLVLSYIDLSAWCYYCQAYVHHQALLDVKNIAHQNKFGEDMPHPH
Nature of the test: Recombinant HDAC activity assay. It is filed as biochemical. To be noted: 2 h, read-out: % HDAC activity, Class IIb HDACs, 6.

A further test concerns the target recombinant HDAC1 (Homo sapiens, UniProt Q13547). Briefly: Recombinant HDAC activity assay. It is filed as biochemical. To be noted: 2 h, read-out: % HDAC activity, Class I HDACs, 1.
For the next test, the target named is recombinant HDAC3 (Homo sapiens, UniProt O15379). Nature of the test: Recombinant HDAC activity assay. Format: biochemical. To be noted: 2 h, read-out: % HDAC activity, Class I HDACs, 3.
Chain of recombinant HDAC3 (O15379 whole entry): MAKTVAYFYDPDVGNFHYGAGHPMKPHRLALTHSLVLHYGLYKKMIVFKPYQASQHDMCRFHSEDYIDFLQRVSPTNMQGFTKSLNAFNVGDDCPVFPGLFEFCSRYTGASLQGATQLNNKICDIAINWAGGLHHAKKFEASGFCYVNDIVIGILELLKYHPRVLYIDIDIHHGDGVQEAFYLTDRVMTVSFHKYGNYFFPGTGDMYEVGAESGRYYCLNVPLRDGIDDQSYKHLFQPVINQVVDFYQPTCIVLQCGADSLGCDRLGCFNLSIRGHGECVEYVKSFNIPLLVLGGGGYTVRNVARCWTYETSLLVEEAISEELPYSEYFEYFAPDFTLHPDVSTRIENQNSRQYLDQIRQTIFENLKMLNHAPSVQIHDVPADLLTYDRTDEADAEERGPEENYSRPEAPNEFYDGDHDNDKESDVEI
Chain of recombinant HDAC3 (Q9Y618 395-489 partner limits assumed): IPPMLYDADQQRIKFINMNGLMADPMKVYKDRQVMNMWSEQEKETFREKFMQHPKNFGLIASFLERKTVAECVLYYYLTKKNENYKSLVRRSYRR
The target of the next test is T3, recombinant HDAC8 (Homo sapiens, UniProt Q9BY41).
T3 sequence (Q9BY41 1-377): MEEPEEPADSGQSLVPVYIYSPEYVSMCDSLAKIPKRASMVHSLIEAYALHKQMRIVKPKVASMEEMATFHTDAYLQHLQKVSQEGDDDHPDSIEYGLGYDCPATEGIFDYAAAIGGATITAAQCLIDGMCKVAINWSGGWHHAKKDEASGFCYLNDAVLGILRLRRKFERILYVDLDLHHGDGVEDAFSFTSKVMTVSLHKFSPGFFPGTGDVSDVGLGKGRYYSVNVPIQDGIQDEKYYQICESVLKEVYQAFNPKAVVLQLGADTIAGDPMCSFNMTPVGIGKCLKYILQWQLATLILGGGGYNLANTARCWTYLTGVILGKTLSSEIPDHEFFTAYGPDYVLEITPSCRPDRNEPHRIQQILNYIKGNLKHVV
Nature of the test: Recombinant HDAC activity assay. Format: biochemical. To be noted: 2 h, read-out: % HDAC activity, Class I HDACs, 8.

The target of a further test is recombinant HDAC4 (Homo sapiens, UniProt P56524). Briefly: Recombinant HDAC activity assay. Format: biochemical. Conditions: 2 h, read-out: % HDAC activity, Class IIa HDACs, 4.
Chain of recombinant HDAC4 (P56524 whole entry): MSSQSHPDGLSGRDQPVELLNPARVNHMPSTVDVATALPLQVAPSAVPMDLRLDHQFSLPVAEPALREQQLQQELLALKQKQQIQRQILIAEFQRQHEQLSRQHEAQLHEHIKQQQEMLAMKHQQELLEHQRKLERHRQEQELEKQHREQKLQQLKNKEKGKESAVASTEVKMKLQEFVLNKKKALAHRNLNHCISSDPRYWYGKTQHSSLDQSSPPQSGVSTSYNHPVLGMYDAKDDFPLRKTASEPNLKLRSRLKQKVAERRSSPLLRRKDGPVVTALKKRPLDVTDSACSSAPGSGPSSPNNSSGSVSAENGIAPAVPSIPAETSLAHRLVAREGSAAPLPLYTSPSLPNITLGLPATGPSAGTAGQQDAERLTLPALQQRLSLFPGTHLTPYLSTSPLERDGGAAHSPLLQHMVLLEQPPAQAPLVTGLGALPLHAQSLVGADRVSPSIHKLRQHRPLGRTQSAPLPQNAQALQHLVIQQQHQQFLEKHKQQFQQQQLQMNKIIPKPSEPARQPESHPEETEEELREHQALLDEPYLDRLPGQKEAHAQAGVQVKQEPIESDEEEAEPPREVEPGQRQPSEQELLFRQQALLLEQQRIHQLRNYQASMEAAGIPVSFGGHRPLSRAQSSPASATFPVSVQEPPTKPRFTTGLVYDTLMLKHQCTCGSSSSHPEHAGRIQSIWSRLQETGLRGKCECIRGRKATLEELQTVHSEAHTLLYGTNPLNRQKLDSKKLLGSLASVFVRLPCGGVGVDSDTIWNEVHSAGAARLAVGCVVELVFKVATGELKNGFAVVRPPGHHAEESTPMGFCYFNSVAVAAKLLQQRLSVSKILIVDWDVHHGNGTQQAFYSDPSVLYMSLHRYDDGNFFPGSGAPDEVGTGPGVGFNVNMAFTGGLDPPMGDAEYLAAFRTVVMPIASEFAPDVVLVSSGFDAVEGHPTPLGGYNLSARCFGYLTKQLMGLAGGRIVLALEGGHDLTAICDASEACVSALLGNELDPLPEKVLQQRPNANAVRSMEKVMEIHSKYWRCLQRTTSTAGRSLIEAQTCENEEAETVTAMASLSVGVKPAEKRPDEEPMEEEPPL
For a further test, the target named is recombinant HDAC5 (Homo sapiens, UniProt Q9UQL6). Briefly: Recombinant HDAC activity assay. Format: biochemical. Conditions: 2 h, read-out: % HDAC activity, Class IIa HDACs, 5.
Chain of recombinant HDAC5 (Q9UQL6 whole entry): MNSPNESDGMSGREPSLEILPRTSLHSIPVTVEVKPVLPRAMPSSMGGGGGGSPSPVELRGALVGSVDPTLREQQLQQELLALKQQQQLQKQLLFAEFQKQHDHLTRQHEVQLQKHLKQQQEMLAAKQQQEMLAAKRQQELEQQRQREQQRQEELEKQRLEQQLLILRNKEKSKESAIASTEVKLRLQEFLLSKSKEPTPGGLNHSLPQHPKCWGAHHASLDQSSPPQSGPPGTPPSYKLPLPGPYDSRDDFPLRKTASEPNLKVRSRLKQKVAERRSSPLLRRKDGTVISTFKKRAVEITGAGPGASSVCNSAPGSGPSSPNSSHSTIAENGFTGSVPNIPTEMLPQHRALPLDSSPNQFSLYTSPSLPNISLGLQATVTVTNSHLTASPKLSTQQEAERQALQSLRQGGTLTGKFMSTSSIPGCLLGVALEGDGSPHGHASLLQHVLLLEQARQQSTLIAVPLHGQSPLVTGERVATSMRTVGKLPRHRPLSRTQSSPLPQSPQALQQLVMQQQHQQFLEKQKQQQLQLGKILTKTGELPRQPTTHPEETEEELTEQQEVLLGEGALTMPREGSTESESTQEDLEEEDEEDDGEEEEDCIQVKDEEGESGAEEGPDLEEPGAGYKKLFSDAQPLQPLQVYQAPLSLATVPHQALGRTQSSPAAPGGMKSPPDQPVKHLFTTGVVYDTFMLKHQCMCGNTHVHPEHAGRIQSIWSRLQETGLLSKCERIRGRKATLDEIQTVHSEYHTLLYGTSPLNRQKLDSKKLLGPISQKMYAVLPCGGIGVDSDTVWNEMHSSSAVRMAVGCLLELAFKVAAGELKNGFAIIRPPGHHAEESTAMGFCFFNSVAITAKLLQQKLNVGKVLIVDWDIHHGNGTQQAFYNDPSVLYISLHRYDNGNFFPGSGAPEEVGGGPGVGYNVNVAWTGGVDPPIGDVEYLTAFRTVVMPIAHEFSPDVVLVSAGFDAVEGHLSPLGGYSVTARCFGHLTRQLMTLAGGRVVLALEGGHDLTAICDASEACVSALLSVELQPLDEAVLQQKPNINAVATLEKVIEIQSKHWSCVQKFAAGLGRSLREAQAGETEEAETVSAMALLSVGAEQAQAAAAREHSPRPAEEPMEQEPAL
In the next test the target is recombinant HDAC9 (Homo sapiens, UniProt Q9UKV0). Briefly: Recombinant HDAC activity assay. It is filed as biochemical. Conditions: 2 h, read-out: % HDAC activity, Class IIa HDACs, 9.
Chain of recombinant HDAC9 (Q9UKV0 whole entry): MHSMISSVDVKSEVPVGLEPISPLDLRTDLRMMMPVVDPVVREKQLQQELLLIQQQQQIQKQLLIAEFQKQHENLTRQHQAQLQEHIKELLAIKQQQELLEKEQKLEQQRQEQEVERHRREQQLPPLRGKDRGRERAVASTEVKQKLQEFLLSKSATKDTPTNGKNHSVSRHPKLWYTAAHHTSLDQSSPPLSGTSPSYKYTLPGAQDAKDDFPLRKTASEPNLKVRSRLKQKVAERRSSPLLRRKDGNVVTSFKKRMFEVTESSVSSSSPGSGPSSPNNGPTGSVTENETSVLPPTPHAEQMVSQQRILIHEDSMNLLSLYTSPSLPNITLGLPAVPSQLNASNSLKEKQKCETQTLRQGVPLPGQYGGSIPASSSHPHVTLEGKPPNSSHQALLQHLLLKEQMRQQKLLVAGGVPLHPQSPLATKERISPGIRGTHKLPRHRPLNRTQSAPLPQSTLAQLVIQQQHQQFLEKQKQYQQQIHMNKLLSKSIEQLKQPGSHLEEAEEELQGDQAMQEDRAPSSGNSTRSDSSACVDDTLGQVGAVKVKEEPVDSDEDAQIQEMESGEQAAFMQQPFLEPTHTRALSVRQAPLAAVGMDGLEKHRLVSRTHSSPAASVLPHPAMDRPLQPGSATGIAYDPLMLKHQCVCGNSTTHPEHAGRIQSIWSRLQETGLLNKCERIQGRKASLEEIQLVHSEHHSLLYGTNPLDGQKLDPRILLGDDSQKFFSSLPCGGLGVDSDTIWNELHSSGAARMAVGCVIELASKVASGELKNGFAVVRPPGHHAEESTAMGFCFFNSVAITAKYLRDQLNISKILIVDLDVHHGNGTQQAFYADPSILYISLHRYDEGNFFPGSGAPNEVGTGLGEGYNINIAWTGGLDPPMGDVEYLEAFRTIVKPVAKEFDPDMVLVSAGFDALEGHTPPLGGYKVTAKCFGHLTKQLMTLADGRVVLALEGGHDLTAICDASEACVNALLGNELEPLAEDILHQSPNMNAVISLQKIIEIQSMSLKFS
Another test concerns the target T4, recombinant HDAC10 (Homo sapiens, UniProt Q969S8).
T4 sequence (Q969S8 1-669): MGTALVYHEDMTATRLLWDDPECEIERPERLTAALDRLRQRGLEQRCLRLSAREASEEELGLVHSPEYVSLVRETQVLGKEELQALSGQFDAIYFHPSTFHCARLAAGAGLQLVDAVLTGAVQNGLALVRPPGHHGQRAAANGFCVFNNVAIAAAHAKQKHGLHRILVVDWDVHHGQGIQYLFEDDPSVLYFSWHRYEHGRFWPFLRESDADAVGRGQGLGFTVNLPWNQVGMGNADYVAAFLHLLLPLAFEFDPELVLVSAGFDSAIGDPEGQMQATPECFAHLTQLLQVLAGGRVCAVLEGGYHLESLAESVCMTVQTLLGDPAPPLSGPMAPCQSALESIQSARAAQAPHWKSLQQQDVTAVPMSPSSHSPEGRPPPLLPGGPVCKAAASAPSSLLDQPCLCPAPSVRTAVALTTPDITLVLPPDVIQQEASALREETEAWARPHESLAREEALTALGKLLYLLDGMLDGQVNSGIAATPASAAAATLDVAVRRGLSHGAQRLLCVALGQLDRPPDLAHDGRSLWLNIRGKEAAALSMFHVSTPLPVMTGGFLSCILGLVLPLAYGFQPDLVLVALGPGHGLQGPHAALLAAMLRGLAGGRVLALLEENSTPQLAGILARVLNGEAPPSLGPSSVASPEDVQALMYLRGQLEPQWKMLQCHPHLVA
Nature of the test: Recombinant HDAC activity assay. Format: biochemical. To be noted: 2 h, read-out: % HDAC activity, Class IIb HDACs, 10.

Test [1] deals with HDAC activity in bovine cardiac tissue. Briefly: Natural product library screen with class-selective HDAC substrates. Format: biochemical. To be noted: 2 hours treatment. The essentials:
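The screen covered 131 natural compounds against bovine cardiac tissue lysate at 30 µg protein/well in PBS (pH 7.4 lysis buffer with Triton X-100 and NaCl). Test compound for 2 h, then separate class I, IIa or IIb fluorogenic acyl-lysine-AMC substrates for 2 h at 37 °C. Developer (Triton X-100, 3 µM TSA, 0.75 mg/ml trypsin) for 20 min; fluorescence read at 360/460 nm.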

Another test has as its system H9c2 cells. Nature of the test: Acetyl-H3K9/14 immunoblot of whole cell extract. It is filed as cell-based, rat. To be noted: H9c2 myocytes, 50 µM, 2 hours. The essentials: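 H9c2 cells were grown in DMEM with 10% FBS and treated at 90% confluence for 2 h with test compound or DMSO, with TSA as positive control. Washed in ice-cold PBS, lysed in PBS pH 7.4 with 0.5% Triton X-100 and 300 mM NaCl plus inhibitors, sonicated and clarified. SDS-PAGE, nitrocellulose, acetyl-H3K9/14 and total H3 antibodies, chemiluminescence; densitometry; ANOVA with Tukey.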
On the technique in general: A western blot detects proteins with antibodies after separation by electrophoresis.

For the next test, the system named is Class IIa HDAC. Briefly: HDAC activity assay, class IIa substrate, bovine heart tissue lysate. It is filed as biochemical. Conditions: 2 hours treatment. A digest of the protocol: as §1

Chain of recombinant HDAC1 (Q13547 whole entry): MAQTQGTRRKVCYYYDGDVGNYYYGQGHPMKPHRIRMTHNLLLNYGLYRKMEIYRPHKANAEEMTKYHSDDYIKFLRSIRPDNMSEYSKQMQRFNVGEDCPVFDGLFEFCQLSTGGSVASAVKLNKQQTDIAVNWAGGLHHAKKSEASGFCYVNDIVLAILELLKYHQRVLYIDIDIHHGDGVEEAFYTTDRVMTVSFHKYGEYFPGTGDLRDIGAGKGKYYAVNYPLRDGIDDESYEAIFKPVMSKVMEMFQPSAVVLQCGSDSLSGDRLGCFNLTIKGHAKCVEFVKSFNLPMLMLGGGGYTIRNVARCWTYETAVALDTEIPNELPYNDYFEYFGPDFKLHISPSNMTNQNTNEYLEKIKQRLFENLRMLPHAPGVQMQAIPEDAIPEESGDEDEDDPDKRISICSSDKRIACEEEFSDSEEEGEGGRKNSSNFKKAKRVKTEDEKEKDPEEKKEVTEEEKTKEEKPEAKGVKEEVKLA

As for `Oc1cc2c(cc1O)[C@@H]1c3ccc(O)c(O)c3OC[C@]1(O)C2` [Hematoxylin], the “class IIb HDAC activity, effect in words” value in the test on Class IIb HDAC is “targeted class IIb HDACs for inhibition”. The “% HDAC activity, Class IIa HDACs, 7” value on recombinant HDAC7 was “-”. For the same compound, the remaining activity at 50 µM on recombinant HDAC6 is 81.8%.
For `O=c1c(O)c(-c2ccc(O)c(O)c2)oc2cc(O)cc(O)c12` [Quercetin dihydrate], the remaining activity at 50 µM at recombinant HDAC1 amounted to 72.7%; on recombinant HDAC3, 63.6%; on recombinant HDAC8, 64%; at recombinant HDAC4, 89.8%; on recombinant HDAC5, 78.2%; at recombinant HDAC9, 70.8%. At recombinant HDAC10, the remaining activity at 50 µM was determined as 68%. For the same compound, the “% HDAC activity, Class IIa HDACs, 7” value at recombinant HDAC7 is “-”. In addition, in test [1], the “catalytic HDAC activity across class I, IIa and IIb substrates, effect in words” value is recorded as “dose-dependent pan-HDAC inhibition”. Further, the “acetylation of histone 3 on lysine 9/14 (Ac-H3 K9/14) via immunoblot” value with H9c2 cells is reported as “increased”.
For the compound `CN1CCc2c(c3ccccc3n2Cc2ccc(C(=O)NO)cc2)C1` [TubA, Tubastatin A, reference compound], the “class IIb HDAC activity, effect in words” value in the test on Class IIb HDAC is on record as “only inhibited class IIb HDAC activity”.
For the compound DPAH, the “class IIa HDAC activity, effect in words” value with Class IIa HDAC is recorded as “only inhibited class IIa HDAC activity”.
